Source: ChEMBL document CHEMBL1125249, “Structure-affinity relationships of 12-sulfonyl derivatives of 5,8,8a,9,10,11,12,12a,13,13a-decahydro-6H-isoquino[2,1-g][1 ,6] naphthyridines at alpha-adrenoceptors” (J Med Chem, 1991)

Assays:
[1] = target: T1, Adrenergic receptor alpha-2 (Rattus norvegicus, UniProt P22086+P19328+P22909); assay: Binding affinity to alpha-2 adrenergic receptor determined by measurement of [3H]yohimbine displacement from rat cortical membrane
T1 sequence (P22086 whole entry): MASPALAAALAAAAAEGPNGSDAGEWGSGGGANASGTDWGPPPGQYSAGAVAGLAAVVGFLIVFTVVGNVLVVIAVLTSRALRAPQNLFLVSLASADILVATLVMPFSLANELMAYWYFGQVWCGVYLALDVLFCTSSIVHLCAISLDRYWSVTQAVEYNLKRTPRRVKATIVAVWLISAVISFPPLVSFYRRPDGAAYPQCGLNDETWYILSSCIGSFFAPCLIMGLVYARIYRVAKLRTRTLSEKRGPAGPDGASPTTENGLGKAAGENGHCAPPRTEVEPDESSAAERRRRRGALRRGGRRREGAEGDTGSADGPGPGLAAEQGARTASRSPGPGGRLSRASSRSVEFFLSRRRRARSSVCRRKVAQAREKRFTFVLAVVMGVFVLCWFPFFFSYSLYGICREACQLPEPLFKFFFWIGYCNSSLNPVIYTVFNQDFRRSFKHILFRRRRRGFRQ
T1 sequence (P19328 whole entry): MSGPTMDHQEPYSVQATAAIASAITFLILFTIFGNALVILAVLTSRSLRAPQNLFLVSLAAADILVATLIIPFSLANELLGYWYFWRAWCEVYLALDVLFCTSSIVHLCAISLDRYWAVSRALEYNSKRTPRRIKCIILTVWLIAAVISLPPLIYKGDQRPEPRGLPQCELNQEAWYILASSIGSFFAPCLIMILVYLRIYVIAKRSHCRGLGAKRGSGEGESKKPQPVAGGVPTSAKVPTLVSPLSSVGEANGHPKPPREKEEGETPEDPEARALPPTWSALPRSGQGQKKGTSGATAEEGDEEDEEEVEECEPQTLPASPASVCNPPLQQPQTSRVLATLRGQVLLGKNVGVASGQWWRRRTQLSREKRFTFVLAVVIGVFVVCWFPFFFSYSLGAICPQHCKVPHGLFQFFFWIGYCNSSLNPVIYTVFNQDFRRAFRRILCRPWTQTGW
T1 sequence (P22909 whole entry): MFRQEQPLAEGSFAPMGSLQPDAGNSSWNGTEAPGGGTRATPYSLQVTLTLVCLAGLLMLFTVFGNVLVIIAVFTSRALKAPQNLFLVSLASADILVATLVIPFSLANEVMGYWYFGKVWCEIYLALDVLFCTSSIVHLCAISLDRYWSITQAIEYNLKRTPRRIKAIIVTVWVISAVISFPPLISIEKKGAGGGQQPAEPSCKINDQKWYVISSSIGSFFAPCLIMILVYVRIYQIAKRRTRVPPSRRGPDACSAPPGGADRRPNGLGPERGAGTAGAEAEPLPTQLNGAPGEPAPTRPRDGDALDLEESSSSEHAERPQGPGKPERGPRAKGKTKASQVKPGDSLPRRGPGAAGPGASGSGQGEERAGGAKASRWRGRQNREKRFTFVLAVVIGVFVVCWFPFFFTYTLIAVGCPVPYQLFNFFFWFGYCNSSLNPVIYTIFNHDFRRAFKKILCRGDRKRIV

[2] = target: T2, Adrenergic receptor alpha-1 (Rattus norvegicus, UniProt P15823+P23944+P43140); assay: Binding affinity to alpha-1 adrenergic receptor determined by measurement of [3H]prazosin displacement from rat cortical membrane
T2 sequence (P15823 whole entry): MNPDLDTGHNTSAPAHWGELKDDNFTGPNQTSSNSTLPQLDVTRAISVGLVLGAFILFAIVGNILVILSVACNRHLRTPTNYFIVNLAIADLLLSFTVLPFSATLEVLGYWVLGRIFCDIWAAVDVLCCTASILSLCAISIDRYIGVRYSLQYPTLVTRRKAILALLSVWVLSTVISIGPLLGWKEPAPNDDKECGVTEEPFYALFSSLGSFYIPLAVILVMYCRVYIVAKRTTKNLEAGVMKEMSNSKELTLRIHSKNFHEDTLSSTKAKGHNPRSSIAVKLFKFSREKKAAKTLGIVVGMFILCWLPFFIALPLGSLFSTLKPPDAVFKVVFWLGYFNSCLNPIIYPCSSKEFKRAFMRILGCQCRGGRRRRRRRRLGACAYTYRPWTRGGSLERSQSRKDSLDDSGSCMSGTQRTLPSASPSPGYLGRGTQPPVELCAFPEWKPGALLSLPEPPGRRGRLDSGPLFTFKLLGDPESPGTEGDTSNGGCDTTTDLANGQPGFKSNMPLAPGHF
T2 sequence (P23944 whole entry): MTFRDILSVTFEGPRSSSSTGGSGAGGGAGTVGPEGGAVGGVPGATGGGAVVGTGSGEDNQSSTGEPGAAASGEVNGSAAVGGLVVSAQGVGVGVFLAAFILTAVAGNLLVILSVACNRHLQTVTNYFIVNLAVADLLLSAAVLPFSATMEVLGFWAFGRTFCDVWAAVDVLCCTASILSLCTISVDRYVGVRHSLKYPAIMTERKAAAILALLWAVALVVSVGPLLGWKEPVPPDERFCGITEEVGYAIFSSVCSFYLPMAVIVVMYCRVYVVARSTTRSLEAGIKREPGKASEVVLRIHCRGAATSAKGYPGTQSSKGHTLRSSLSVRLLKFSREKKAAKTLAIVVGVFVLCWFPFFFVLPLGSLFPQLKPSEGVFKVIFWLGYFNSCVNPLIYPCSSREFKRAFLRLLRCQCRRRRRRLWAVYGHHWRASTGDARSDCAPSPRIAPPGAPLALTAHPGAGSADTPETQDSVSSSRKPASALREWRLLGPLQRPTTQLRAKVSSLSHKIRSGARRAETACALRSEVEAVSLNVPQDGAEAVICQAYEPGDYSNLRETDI
T2 sequence (P43140 whole entry): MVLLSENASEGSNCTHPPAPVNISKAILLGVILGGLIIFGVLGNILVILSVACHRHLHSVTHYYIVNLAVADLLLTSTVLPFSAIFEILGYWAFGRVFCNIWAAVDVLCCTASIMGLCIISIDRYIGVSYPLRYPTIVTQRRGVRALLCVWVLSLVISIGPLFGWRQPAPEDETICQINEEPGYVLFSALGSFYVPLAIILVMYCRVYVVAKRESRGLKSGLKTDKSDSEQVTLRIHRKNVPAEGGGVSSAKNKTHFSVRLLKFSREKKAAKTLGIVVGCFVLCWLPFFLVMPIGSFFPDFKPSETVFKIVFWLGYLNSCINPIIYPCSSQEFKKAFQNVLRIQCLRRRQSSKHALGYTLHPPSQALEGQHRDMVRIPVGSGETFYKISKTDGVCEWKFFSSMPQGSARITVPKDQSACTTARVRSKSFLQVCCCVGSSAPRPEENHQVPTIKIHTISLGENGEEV
Method in brief: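 Male Sprague-Dawley rat (150-200 g) cerebral cortex membranes, washed in 50 mM Tris-HCl/0.5 mM EDTA pH 7.4. 250 µg membrane protein incubated with 0.5 nM [3H]prazosin for 30 min at 25 °C in a 0.5 mL volume. Nonspecific binding defined by 10 µM phentolamine. IC50 estimated graphically; Ki calculated by Cheng-Prusoff.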

[3] = organism: Cavia porcellus; assay: In vitro reversal of inhibitory effect of UK - 14304 on the contractile response of guinea pig ileum to field stimulation.; type: functional, organism-based; settings: read-out: pA2 (converted)
Method in brief: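 Ileum from female Dunkin-Hartley guinea pigs (250-300 g) held in Tyrode solution at 37 °C, gassed with O2, under 1 g tension. Field stimulation at 0.1 Hz (1-ms pulses, supramaximal voltage), with isometric contractions recorded. Cumulative UK-14304 curves were run, the second taken as control. Antagonist was then applied for 40 min before repeat agonist curves.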

[4] = target: T3, Adrenergic receptor alpha-2 (Rattus norvegicus) (UniProt P22086+P19328+P22909)
[5] = target: T3, Adrenergic receptor alpha-2 (Rattus norvegicus); remark: listed apart in the source

SMILES | Log Ki [1] | Log Ki [2] | Kb [3] [nM] | ID50 [4] [mg/kg] | ID50 [5] [mg/kg]
COc1ccc2c(c1)CCN1C[C@@H]3CCCN(S(C)(=O)=O)[C@@H]3C[C@H]21 | -6.32 | < -5 | 316 | > 10 | > 10
c1ccc2c(c1)OCC(C1=NCCN1)O2 (centres undefined) [IDAZOXAN] | – | – | 3.98 | 0.017 | 1.2
COC(=O)[C@@H]1[C@H]2C[C@H]3c4[nH]c5ccccc5c4CCN3C[C@@H]2CC[C@@H]1O | – | – | – | 0.185 | 2.8
CCCS(=O)(=O)N1CCC[C@@H]2CN3CCc4ccccc4[C@@H]3C[C@@H]21 | -8.73 | -5.29 | 0.398 | 0.019 | 1.4
COc1ccc2c(c1)CCN1C[C@H]3CCCN(S(C)(=O)=O)[C@@H]3C[C@@H]21 | – | – | 0.2 | 0.0065 | 0.095
COc1ccc(S(=O)(=O)N2CCC[C@@H]3CN4CCc5ccccc5[C@@H]4C[C@@H]32)cc1 | -9.34 | -5.31 | 1.58 | 0.18 | > 3
COc1cc2c(cc1OC)[C@@H]1C[C@H]3[C@H](CCCN3S(C)(=O)=O)CN1CC2 | -8.01 | -4.46 | – | 0.38 | 1.6
CS(=O)(=O)N1CCC[C@@H]2CN3CCc4cc5c(cc4[C@@H]3C[C@@H]21)OCCO5 | -8.8 | -5.02 | – | 0.13 | 1.4
COc1ccc2c(c1)CCN1C[C@H]3CCCN(S(C)(=O)=O)[C@H]3C[C@@H]21 [DELEQUAMINE] | -9.18 | -4.99 | 0.2 | 0.013 | 0.21
COc1ccc2c(c1)CCN1C[C@H]3CCCN(S(=O)(=O)CC(C)C)[C@H]3C[C@@H]21 | -8.77 | -5.41 | – | 0.022 | 0.41
CS(=O)(=O)N1CCC[C@@H]2CN3CCc4ccccc4[C@@H]3C[C@@H]21 | -8.77 | -5.26 | – | 0.0125 | 1.2
COCCS(=O)(=O)N1CCC[C@@H]2CN3CCc4ccccc4[C@@H]3C[C@@H]21 | -8.63 | -5.13 | – | 0.062 | 0.24
COCCS(=O)(=O)N1CCC[C@@H]2CN3CCc4cc(OC)ccc4[C@@H]3C[C@@H]21 | -9.22 | -5.03 | – | 0.09 | 0.3
CCS(=O)(=O)N1CCC[C@@H]2CN3CCc4ccccc4[C@@H]3C[C@@H]21 | -8.82 | -4.97 | 5.01 | 0.019 | 1.1
COc1ccc2c(c1)CCN1C[C@H]3CCCN(S(=O)(=O)N(C)C)[C@@H]3C[C@@H]21 | -8.97 | -5.57 | 0.501 | 0.027 | 0.17
CC(C)CS(=O)(=O)N1CCC[C@@H]2CN3CCc4ccccc4[C@@H]3C[C@@H]21 | -8.77 | -5.37 | 0.316 | 0.034 | 0.85
O=S(=O)(c1ccccc1)N1CCC[C@@H]2CN3CCc4ccccc4[C@@H]3C[C@@H]21 | -8.81 | -5.31 | – | 0.053 | > 10
O=S(=O)(CCO)N1CCC[C@@H]2CN3CCc4ccccc4[C@@H]3C[C@@H]21 | -8.16 | -4.89 | – | 0.046 | 1.34
CC(C)CS(=O)(=O)N1CCC[C@@H]2CN3CCc4cc5c(cc4[C@@H]3C[C@@H]21)OCO5 | -8.17 | -5.04 | – | 0.062 | 0.44
CS(=O)(=O)N1CCC[C@H]2CN3CCc4cc5c(cc4[C@@H]3C[C@@H]21)OCO5 | -7.56 | -5.65 | – | – | –
O=S(=O)(c1ccc(Cl)cc1)N1CCC[C@@H]2CN3CCc4ccccc4[C@@H]3C[C@@H]21 | -8.3 | -5.19 | – | – | –
CS(=O)(=O)N1CCC[C@H]2CN3CCc4c([nH]c5ccccc45)[C@@H]3C[C@H]21 | -6.26 | -5.15 | – | – | –
CN(C)S(=O)(=O)N1CCC[C@@H]2CN3CCc4ccccc4[C@@H]3C[C@@H]21 | -8.74 | -6.03 | – | – | –
COc1ccc2c(c1)CCN1C[C@H]3CCCN(S(=O)(=O)Cc4ccccc4)[C@@H]3C[C@@H]21 | -8.82 | -5.13 | – | – | –
